Test results from ChEMBL document CHEMBL4732101, “Novel quinolone-based potent and selective HDAC6 inhibitors: Synthesis, molecular modeling studies and biological investigation” (Eur J Med Chem, 2021).
pIC50: −log10 of the molar value. Each block holds one molecule with its values, some of them ahead of it. Activity calls are given as the source filed them. The calls are words filed in the database; no cut-off is given here.

Columns and labels:
[1] = Mutagenicity in Salmonella typhimurium TA100 at 5 to 230 uM measured after 90 mins in presence of rat liver S9 fraction by Ames test; assay type: toxicity, subcellular; settings: salmonella enterica subsp. enterica serovar typhimurium, s9, 1.5 h, dose 5-230 µM
NIH3T3 = assay: Cytotoxicity against mouse NIH/3T3 cells assessed as reduction in cell viability after 24 hrs by neutral red uptake assay; assay type: cell-based; settings: NIH3T3, 24 h
How it was run: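 NIH3T3 fibroblasts seeded at 5 x 10^4 per well and cultured 24 h at 37 °C, 5% CO2. DMSO-solubilized samples added at 8 to 160 µM for 24 h; medium as negative control. Neutral Red medium applied 3 h, dye desorbed in acetic acid/ethanol, absorbance read at 540 nm. Three experiments, six replicates per concentration; viability normalized to % control.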

Histone deacetylase 1 = Histone deacetylase 1 (Homo sapiens, UniProt Q13547); assay: Inhibition of recombinant human C-terminal FLAG/His-tagged HDAC1 (1 to 482 residues) expressed in Sf9 insect cells using Z-(Ac)Lys-AMC as substrate measured after 90 mins by fluorescence assay
Sequence of Histone deacetylase 1 (Q13547 whole entry, the tested form may be a part): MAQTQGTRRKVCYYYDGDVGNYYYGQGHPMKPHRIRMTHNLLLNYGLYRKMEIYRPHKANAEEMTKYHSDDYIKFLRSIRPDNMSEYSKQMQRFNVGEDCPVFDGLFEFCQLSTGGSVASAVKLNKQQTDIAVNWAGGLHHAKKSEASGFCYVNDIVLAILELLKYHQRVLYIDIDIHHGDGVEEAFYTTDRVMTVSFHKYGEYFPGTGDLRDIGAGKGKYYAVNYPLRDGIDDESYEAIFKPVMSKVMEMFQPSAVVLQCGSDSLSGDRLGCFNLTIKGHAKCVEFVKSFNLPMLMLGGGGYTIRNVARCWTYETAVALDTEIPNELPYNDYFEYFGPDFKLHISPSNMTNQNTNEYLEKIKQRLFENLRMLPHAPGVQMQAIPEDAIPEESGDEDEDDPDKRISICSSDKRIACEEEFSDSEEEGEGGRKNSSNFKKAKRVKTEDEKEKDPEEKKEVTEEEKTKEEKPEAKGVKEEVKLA
How it was run: (§1)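 Incubated with inhibitor in DMSO and fluorogenic substrate Z-(Ac)Lys-AMC (126 µM, as added) for 90 min at 37 °C. Stopped with trichostatin A plus trypsin for 30 min at 37 °C; fluorescence read at ex 390/em 460 nm.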

[2] = Mutagenicity in Salmonella typhimurium TA98 at 5 to 230 uM measured after 90 mins in absence of rat liver S9 fraction by Ames test; assay type: toxicity; settings: salmonella enterica subsp. enterica serovar typhimurium, 1.5 h, dose 5-230 µM
[3] = Mutagenicity in Salmonella typhimurium TA100 at 5 to 230 uM measured after 90 mins in absence of rat liver S9 fraction by Ames test; assay type: toxicity; settings: salmonella enterica subsp. enterica serovar typhimurium, s9, 1.5 h, dose 5-230 µM
[4] = biological target: T1, Protein deacetylase HDAC6 (Homo sapiens, UniProt Q9UBN7); assay: Inhibition of recombinant human full length N-terminal GST-tagged HDAC6 expressed in baculovirus infected Sf9 cells using Z-(Ac)Lys-AMC as substrate measured after 90 mins by fluorescence assay
T1 sequence (Q9UBN7 whole entry): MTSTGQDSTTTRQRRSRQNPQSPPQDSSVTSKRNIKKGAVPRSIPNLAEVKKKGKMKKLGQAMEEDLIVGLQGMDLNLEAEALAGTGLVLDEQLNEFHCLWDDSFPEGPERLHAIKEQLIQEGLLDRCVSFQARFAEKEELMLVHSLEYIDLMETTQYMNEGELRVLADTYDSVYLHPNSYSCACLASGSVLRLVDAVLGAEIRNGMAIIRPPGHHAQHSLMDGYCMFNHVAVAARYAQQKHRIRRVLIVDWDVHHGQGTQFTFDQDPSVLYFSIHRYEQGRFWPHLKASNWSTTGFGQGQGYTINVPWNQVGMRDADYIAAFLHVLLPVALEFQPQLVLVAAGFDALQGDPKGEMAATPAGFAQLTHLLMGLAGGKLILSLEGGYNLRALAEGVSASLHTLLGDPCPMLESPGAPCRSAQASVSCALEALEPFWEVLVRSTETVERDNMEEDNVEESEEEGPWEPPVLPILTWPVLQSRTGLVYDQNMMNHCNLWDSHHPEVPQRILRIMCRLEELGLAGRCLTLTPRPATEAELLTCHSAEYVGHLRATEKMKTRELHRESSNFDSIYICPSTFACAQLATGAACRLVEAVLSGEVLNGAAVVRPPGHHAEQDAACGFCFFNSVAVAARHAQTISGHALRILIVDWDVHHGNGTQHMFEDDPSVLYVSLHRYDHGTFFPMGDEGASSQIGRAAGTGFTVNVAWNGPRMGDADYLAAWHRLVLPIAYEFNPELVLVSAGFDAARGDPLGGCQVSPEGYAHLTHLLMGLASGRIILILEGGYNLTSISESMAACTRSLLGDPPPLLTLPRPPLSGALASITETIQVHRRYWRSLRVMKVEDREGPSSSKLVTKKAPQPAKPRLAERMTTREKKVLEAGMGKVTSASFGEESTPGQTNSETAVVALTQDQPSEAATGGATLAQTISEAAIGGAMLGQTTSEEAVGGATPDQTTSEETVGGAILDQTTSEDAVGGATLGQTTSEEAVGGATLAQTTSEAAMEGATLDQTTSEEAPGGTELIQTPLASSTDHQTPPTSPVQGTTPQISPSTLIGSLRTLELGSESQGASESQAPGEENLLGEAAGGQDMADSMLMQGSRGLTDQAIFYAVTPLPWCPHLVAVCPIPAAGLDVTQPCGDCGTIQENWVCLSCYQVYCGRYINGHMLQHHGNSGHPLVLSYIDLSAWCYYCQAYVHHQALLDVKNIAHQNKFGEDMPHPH

[5] = Mutagenicity in Salmonella typhimurium TA98 at 5 to 230 uM measured after 90 mins in presence of rat liver S9 fraction by Ames test; assay type: toxicity, subcellular; settings: salmonella enterica subsp. enterica serovar typhimurium, s9, 1.5 h, dose 5-230 µM
Histone deacetylase 8 = biological target: T2, Histone deacetylase 8 (Homo sapiens, UniProt Q9BY41); assay: Inhibition of recombinant human HDAC8 using Fluor-de-Lys as substrate measured after 1 hr by fluorescence assay
T2 sequence (Q9BY41 whole entry): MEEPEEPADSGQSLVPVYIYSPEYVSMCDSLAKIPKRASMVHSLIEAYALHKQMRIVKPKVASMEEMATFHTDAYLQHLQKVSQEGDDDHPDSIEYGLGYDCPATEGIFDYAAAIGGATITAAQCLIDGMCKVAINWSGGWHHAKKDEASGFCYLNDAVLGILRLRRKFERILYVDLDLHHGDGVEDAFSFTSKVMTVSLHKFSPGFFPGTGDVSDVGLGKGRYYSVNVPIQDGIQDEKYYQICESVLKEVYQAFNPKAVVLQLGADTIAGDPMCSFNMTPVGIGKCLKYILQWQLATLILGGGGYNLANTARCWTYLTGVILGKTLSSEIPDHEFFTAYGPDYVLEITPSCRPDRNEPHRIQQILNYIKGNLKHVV

[6] = biological target: T3, HDAC1 (histone deacetylase 1) (Homo sapiens, UniProt Q13547); assay: Inhibition of recombinant human C-terminal FLAG/His-tagged HDAC1 (1 to 482 residues) expressed in Sf9 insect cells at 50 uM using Z-(Ac)Lys-AMC as substrate measured after 90 mins by fluorescence assay relative to control; settings: probe Z-(Ac)Lys-AMC; how it was run: as §1
T3 sequence (Q13547 whole entry, the tested form may be a part): as the sequence (Q13547 whole entry, the tested form may be a part) above

[7] = biological target: T3, HDAC1 (histone deacetylase 1); assay: Inhibition of recombinant human C-terminal FLAG/His-tagged HDAC1 (1 to 482 residues) expressed in Sf9 insect cells at 10 uM using Z-(Ac)Lys-AMC as substrate measured after 90 mins by fluorescence assay relative to control; settings: probe Z-(Ac)Lys-AMC; how it was run: as §1
[8] = biological target: T3, HDAC1 (histone deacetylase 1); assay: Inhibition of recombinant human C-terminal FLAG/His-tagged HDAC1 (1 to 482 residues) expressed in Sf9 insect cells at 25 uM using Z-(Ac)Lys-AMC as substrate measured after 90 mins by fluorescence assay relative to control; settings: probe Z-(Ac)Lys-AMC; how it was run: as §1
[9] = biological target: T3, HDAC1 (histone deacetylase 1); assay: Inhibition of recombinant human C-terminal FLAG/His-tagged HDAC1 (1 to 482 residues) expressed in Sf9 insect cells at 1 uM using Z-(Ac)Lys-AMC as substrate measured after 90 mins by fluorescence assay relative to control; settings: probe Z-(Ac)Lys-AMC; how it was run: as §1
[10] = Stability of compound in pH 3 buffer assessed as parent compound remaining at 250 uM measured after 24 hrs by HPLC/UV/DAD method; assay type: physicochemical; settings: read-out: Stabilty
How it was run: (§2)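 10 mM DMSO stock diluted to 250 µM (2.5% DMSO) in 50 mM acetic acid, pH 3.0, and shaken 24 h at 25 °C. For solubility, samples filtered, diluted 1:2, quantified by HPLC-UV at 254 nm against a standard. For stability, percent remaining taken as the 24 h peak area over the T0 peak area. Triplicate analyses averaged.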

[11] = Solubility of compound in pH 3 buffer at 250 uM measured after 24 hrs by HPLC/UV/DAD method; assay type: physicochemical; settings: pH 3, 24 h; how it was run: as §2
[12] = biological target: T4, Protein deacetylase HDAC6 (Homo sapiens) (UniProt Q9UBN7); assay: Inhibition of HDAC6 in human U-937 cells assessed as increase in Hsp90(AcLys294) acetylation at 10 uM measured after 12 to 24 hrs by Western blot analysis; assay type: cell-based; settings: time 12-24 hrs
T4 sequence (whole entry): T1 sequence (Q9UBN7 whole entry)
How it was run: (§3)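 HCT-116 or U937 cells treated at 10 µM for 12 and 24 h. […] Western blot used 40 µg total protein or 5 µg acid-extracted histone. Blots probed for cleaved PARP, acetylated tubulin, H3K9/14ac and Hsp90(AcLys294), normalized to GAPDH or H4. Compared with control cells by one-way ANOVA and Dunnett's test.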

[13] = Inhibition of HDAC1/2/3/8 in human U-937 cells assessed as increase in H3K9/14 acetylation at 10 uM measured after 12 to 24 hrs by Western blot analysis; assay type: cell-based; settings: u-937, 10 µM, time 12-24 hrs; how it was run: as §3
[14] = biological target: T4, Protein deacetylase HDAC6 (Homo sapiens); assay: Inhibition of HDAC6 in human U-937 cells assessed as increase in alpha-tubulin acetylation at 10 uM measured after 12 to 24 hrs by Western blot analysis relative to control; assay type: cell-based; settings: time 12-24 hrs; how it was run: as §3
U-937 [15] = assay: Cytotoxicity against human U-937 cells assessed as reduction in cell proliferation at 50 uM measured after 48 hrs by MTT assay relative to control; assay type: functional; parameters: scale not given: the % may be the effect or the level left
How it was run: (§4)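 U937 cells grown in RPMI-1640 with 10% FBS, 2 mM L-glutamine and penicillin-streptomycin. 2.5×10^4 cells/well treated in triplicate at 50, 25, 10, 5 and 1 µM for 12, 24 or 48 h. MTT 0.5 mg/ml added for 3 h, plate centrifuged 5 min at 1200 rpm, crystals dissolved in isopropanol, A570 read. IC50 derived from the concentration series.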

[16] = biological target: T4, Protein deacetylase HDAC6 (Homo sapiens); assay: Inhibition of HDAC6 in human HCT-116 cells assessed as increase in Hsp90(AcLys294) acetylation at 10 uM measured after 12 to 24 hrs by Western blot analysis; assay type: cell-based; settings: time 12-24 hrs; how it was run: as §3
[17] = biological target: T4, Protein deacetylase HDAC6 (Homo sapiens); assay: Inhibition of HDAC6 in human HCT-116 cells assessed as increase in alpha-tubulin acetylation at 10 uM measured after 12 to 24 hrs by Western blot analysis relative to control; assay type: cell-based; settings: time 12-24 hrs; how it was run: as §3
U-937 [18] = assay: Cytotoxicity against human U-937 cells assessed as reduction in cell viability measured after 48 hrs by MTT assay; assay type: functional, cell-based; settings: U-937, 48 h; how it was run: as §4
HCT-116 [19] = assay: Cytotoxicity against human HCT-116 cells assessed as reduction in cell viability measured after 24 hrs by MTT assay; assay type: functional, cell-based; settings: HCT-116, 24 h
How it was run: (§5)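 HCT-116 cells grown in DMEM with 10% FBS, 2 mM L-glutamine and antibiotics. 2.5×10^4 cells/well treated in triplicate at 50, 25, 10, 5 and 1 µM for 12, 24 or 48 h. Then MTT 0.5 mg/ml for 3 h, supernatant removed, formazan dissolved in isopropanol, absorbance read at 570 nm. IC50 derived from the concentration series.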

[20] = Inhibition of HDAC1/2/3/8 in human HCT-116 cells assessed as increase in H3K9/14 acetylation at 10 uM measured after 12 to 24 hrs by Western blot analysis relative to control; assay type: cell-based; settings: hct-116, 10 µM, time 12-24 hrs; how it was run: as §3
HCT-116 [21] = assay: Cytotoxicity against human HCT-116 cells assessed as reduction in cell viability measured after 48 hrs by MTT assay; assay type: functional, cell-based; settings: HCT-116, 48 h; how it was run: as §5
HCT-116 [22] = assay: Cytotoxicity against human HCT-116 cells assessed as cell viability at 50 uM measured after 48 hrs by MTT assay relative to control; assay type: functional; settings: read-out: Activity; how it was run: as §5

pIC50 (Histone deacetylase 1): 5.52
pIC50 [4]: 7.48
pIC50 (Histone deacetylase 8): 5.79
Kapp (Histone deacetylase 8; human, 1 h): 1.93 µM
SMILES: Cn1c(=O)c(OCc2ccc(C(=O)NO)cc2)c(C2CCCCC2)c2ccccc21
Activity [1]: Non-Toxic
pIC50 (NIH3T3): 4.74
Activity [2]: Non-Toxic
Activity [3]: Non-Toxic
Activity [5]: Non-Toxic

pIC50 (Histone deacetylase 1): 5.26
pIC50 [4]: 7.07
SMILES: O=C(NO)c1ccc(Cn2c(=O)c(OCc3ccccc3)c(-c3ccccc3)c3ccccc32)cc1

pIC50 (Histone deacetylase 1): 5.77
pIC50 [4]: 7.34
SMILES: O=C(NO)c1ccc(COc2c(-c3cccnc3)c3ccccc3n(Cc3ccncc3)c2=O)cc1

SMILES: O=C(NO)c1ccc(COc2c(-c3ccccc3)c3ccccc3n(C3CCN(Cc4ccccc4)CC3)c2=O)cc1
inhibition at 1.5 h, 50 µM [6]: 79%
inhibition at 1.5 h, 10 µM [7]: 46%
inhibition at 1.5 h, 25 µM [8]: 67%
pIC50 [4]: 6.06
inhibition at 1.5 h, 1 µM [9]: < 10%

pIC50 (Histone deacetylase 1): 5.30
pIC50 [4]: 7.34
SMILES: Cn1c(=O)c(OCc2ccc(C(=O)NO)cc2)c(-c2cccnc2)c2ccccc21

remaining at 24 h, 250 µM [10]: > 95%
solubility [11]: Soluble
pIC50 (Histone deacetylase 1): 5.92
pIC50 [4]: 7.08
SMILES: O=C(NO)c1ccc(COc2c(-c3ccccc3)c3ccccc3n(Cc3ccncc3)c2=O)cc1

inhibition [12]: Active
inhibition (INH) [13]: Active
fold change (FC) [14]: > 9
inhibition [16]: Active
pIC50 (Histone deacetylase 1): 5.18
pIC50 [4]: 6.83
fold change (FC) [17]: > 9
fold change (FC) [20]: 2
SMILES: O=C(NO)c1ccc(COc2c(-c3ccccc3)c3ccccc3[nH]c2=O)cc1
Activity (U-937 [15]): 60%
pIC50 (U-937 [18]): 4.55
pIC50 (HCT-116 [19]): 4.48
pIC50 (HCT-116 [21]): 4.82
viability at 50 µM (HCT-116 [22]): 10%
